ChEMBL document CHEMBL1154124, “Vascular effects of different lipophilic components of "Danshen", a traditional Chinese medicine, in the isolated porcine coronary artery” (2008)
Active and inactive are the calls of the source. The rule behind the calls is not given here.

Legend:
Conditions in all cases: Sus scrofa
Artery [1] = assay: Vasorelaxant activity in pig endothelium-intact coronary artery assessed as inhibition of U46619-induced contraction; type: functional
How it was run: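 Endothelium-intact porcine coronary rings at 2 g resting tension in Krebs-Henseleit, 37 °C, gassed with 95% O2/5% CO2. Rings were discarded if the mean KCl 30 mM contraction was under 4 g or bradykinin relaxation under 40%. PVP K30-complexed sample was given for 30 min. Cumulative U46619 was then added (0.1 nM to 1 µM). ED50 and Emax use % of the mean KCl 30 mM contraction; n = 8, separate hearts.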

Artery [2] = assay: Vasorelaxant activity in pig endothelium-intact coronary artery assessed as inhibition of U46619-induced contraction at 50 ug/ml; type: functional, tissue-based
How it was run: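 Porcine coronary rings with endothelium in Krebs-Henseleit solution at 37 °C, gassed with 95% O2/5% CO2, held at 2 g resting tension and equilibrated 100 min. Each ring was contracted twice with KCl 30 mM and relaxed with bradykinin 1 µM. Test material as a PVP complex was given for 30 min, then cumulative U46619 0.1 nM–1 µM. Contraction was expressed as % of the mean KCl response, giving ED50 and Emax; n=8.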

Artery [3] = assay: Vasorelaxant activity in pig endothelium-intact coronary artery assessed as reversible inhibition of U46619-induced contraction at 1 uM; type: functional, tissue-based
Artery [4] = assay: Vasorelaxant activity in pig endothelium-denuded coronary artery assessed as inhibition of U46619-induced contraction at 15 ug/ml; type: functional, tissue-based
How it was run: (§1)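 Endothelium-removed porcine coronary rings at 2 g resting tension in Krebs-Henseleit, 37 °C, 95% O2/5% CO2. Each ring was primed twice with KCl 30 mM and relaxed with bradykinin 1 µM. Test material, as a PVP K30 complex, was given for 30 min. Stepwise contractions were then made with 5-HT (10 nM to 10 µM), U46619 (0.1 nM to 1 µM) or KCl (10-70 mM). Tension is % of the mean of the two KCl 30 mM contractions; n = 7-11.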

Artery [5] = assay: Vasorelaxant activity in pig endothelium-denuded coronary artery assessed as inhibition of 5-hydroxytryptamine-induced contraction at 15 ug/ml; type: functional, tissue-based; how it was run: as §1
Artery [6] = assay: Vasorelaxant activity in pig endothelium-denuded coronary artery assessed as inhibition of potassium chloride-induced contraction at 50 ug/ml; type: functional, tissue-based; how it was run: as §1

| SMILES | Emax (Artery [1]) | Activity (Artery [2]) | Activity (Artery [3]) | Activity (Artery [4]) | Activity (Artery [5]) | Activity (Artery [6]) |
| --- | --- | --- | --- | --- | --- | --- |
| Cc1coc2c1C(=O)C(=O)c1c-2ccc2c1CCCC2(C)C [TANSHINONE IIA] | 92.9% | Active |  |  |  |  |
| C[C@H]1COC2=C1C(=O)C(=O)c1c2ccc2c1CCCC2(C)C [CRYPTOTANSHINONE] | 64.9% | Active |  |  |  |  |
| CC1(C)CCCc2c1ccc1c2C(=O)C(=O)c2c(CO)coc2-1 [PRZEWAQUINONE A] | 29.2% |  | Active | Active | Active | Active |
